How the values were obtained:
[1] = molecular target: T1, Sodium- and chloride-dependent glycine transporter 1 (Homo sapiens, UniProt P48067); test: Inhibition of [3H]glycine uptake at GlyT1
T1 sequence (P48067 whole entry): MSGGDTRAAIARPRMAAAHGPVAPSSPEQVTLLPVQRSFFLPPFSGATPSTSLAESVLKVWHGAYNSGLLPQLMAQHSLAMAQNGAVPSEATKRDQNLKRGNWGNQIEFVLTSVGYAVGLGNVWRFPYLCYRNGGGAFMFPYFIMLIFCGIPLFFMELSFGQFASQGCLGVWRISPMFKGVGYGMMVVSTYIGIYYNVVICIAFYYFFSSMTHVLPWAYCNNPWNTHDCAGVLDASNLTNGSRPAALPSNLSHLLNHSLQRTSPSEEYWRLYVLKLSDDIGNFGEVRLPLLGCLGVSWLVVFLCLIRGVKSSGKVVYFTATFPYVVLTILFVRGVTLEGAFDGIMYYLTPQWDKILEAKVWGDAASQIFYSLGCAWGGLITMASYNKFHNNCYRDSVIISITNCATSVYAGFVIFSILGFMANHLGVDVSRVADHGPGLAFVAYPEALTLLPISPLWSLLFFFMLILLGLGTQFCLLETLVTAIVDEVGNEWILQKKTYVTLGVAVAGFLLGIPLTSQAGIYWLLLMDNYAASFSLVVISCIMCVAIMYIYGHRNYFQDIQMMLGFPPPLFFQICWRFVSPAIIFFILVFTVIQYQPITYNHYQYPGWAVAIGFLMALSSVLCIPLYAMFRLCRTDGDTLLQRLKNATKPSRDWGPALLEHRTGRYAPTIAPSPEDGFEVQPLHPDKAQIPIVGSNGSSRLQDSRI

[2] = molecular target: T2, Sodium- and chloride-dependent glycine transporter 2 (Homo sapiens, UniProt Q9Y345); test: Inhibition of [3H]glycine uptake at GlyT2
T2 sequence (Q9Y345 whole entry): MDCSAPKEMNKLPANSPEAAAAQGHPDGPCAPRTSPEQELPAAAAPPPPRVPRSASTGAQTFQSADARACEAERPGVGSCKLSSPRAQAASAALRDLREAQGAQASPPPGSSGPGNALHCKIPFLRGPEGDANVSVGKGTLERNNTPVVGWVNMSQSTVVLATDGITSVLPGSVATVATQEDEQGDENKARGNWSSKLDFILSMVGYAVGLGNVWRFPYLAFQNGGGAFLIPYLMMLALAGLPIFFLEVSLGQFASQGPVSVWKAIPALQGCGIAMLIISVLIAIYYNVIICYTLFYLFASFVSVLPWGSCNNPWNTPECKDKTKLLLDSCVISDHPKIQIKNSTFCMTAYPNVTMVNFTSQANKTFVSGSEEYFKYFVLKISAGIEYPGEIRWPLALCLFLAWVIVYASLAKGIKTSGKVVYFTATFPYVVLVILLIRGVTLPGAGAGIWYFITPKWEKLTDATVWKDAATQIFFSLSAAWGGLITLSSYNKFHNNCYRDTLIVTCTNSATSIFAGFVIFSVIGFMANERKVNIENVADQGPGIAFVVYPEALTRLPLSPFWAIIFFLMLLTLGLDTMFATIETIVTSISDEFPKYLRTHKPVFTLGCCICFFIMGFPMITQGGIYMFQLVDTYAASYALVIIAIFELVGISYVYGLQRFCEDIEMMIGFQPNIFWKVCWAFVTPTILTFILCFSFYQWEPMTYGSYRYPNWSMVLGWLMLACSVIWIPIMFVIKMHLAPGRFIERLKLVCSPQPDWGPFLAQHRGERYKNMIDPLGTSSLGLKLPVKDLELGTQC

Nociceptin receptor = Nociceptin receptor (Homo sapiens, UniProt P41146); test: Displacement of [3H]NOP from human NOP receptor expressed in HEK293 cells; type: cell-based
Procedure, shortened: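 Radioligand binding using membranes from HEK293 cells stably (permanently) transfected with human NOP receptor; displacement of [3H]-NOP measured.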

Sequence of Nociceptin receptor (P41146 whole entry): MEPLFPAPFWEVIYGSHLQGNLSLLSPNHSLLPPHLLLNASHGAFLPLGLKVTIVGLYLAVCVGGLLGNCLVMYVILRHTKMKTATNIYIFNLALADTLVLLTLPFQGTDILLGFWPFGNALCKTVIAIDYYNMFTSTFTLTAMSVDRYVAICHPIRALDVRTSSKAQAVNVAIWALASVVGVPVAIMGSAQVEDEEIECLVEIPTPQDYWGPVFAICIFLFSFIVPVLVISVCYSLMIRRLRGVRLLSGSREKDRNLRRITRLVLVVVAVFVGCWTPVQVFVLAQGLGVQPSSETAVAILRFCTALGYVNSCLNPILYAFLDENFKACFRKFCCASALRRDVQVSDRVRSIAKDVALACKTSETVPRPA

Row | EC50 [1] [µM] | EC50 [2] [µM] | Compound | IC50 (Nociceptin receptor) [µM]
1 | 2.88 |  | O=C1NC[C@H](c2ccccc2)C12CCN([C@@H]1CCCC[C@@H]1c1ccccc1)CC2 | 
2 | 1.3 | 8.36 | O=C1NC[C@H](c2ccc(F)cc2)C12CCN([C@H]1CCCC[C@H]1c1ccc(F)cc1)CC2 | 
3 | 0.113 |  | COc1ccc(C2CNC(=O)C23CCN(C2CCCCC2c2ccc(F)cc2)CC3)cc1 (stereo unspecified) | 
4 | 0.036 | 39.9 | O=C1NC[C@H](c2ccc(F)cc2)C12CCN([C@@H]1CCCC[C@@H]1c1ccc(F)cc1)CC2 | > 10
5 | 0.043 | 16.7 | O=C1NC[C@@H](c2ccc(F)cc2)C12CCN([C@@H]1CCCC[C@@H]1c1ccc(F)cc1)CC2 | > 10
6 | 2.83 |  | O=C1NC[C@@H](c2ccccc2)C12CCN([C@@H]1CCCC[C@@H]1c1ccccc1)CC2 | 
7 | 1.06 | > 30 | O=C1NC[C@@H](c2ccc(F)cc2)C12CCN([C@H]1CCCC[C@H]1c1ccc(F)cc1)CC2 | 
8 | 2.33 |  | O=C1NCC(c2ccc(F)cc2)C12CCN(C1CCCCC1c1ccc(C(F)(F)F)cc1)CC2 (single isomer, unassigned; diastereomer 1) | 
9 | 0.27 |  | O=C1NCC(c2ccc(Cl)c(Cl)c2)C12CCN(C1CCCCC1c1ccc(F)cc1)CC2 (single isomer, unassigned; diastereomer 1) | 
10 | 0.167 |  | O=C1NCC(c2ccccc2)C12CCN(C1CCCCC1c1ccc(F)cc1)CC2 (single isomer, unassigned; diastereomer 1) | 
11 | 1.13 |  | COc1ccc(C2CNC(=O)C23CCN(C2CCCCC2c2ccc(C)cc2)CC3)cc1 (single isomer, unassigned; diastereomer 1) | 
12 | 0.953 |  | O=C1NCC(c2ccc(F)cc2)C12CCN(C1CCCCC1c1ccc(C(F)(F)F)cc1)CC2 (single isomer, unassigned; diastereomer 2) | 
13 | 2.19 |  | O=C1NCC(c2ccc(Cl)c(Cl)c2)C12CCN(C1CCCCC1c1ccc(F)cc1)CC2 (single isomer, unassigned; diastereomer 2) | 
14 | 0.048 |  | O=C1NCC(c2ccccc2)C12CCN(C1CCCCC1c1ccc(F)cc1)CC2 (single isomer, unassigned; diastereomer 2) | 
15 | 16.6 |  | COc1ccc(C2CNC(=O)C23CCN(C2CCCCC2c2ccc(C)cc2)CC3)cc1 (single isomer, unassigned; diastereomer 2) | 
16 | 0.129 |  | O=C1NCC(c2ccc(F)cc2)C12CCN(C1CCCCC1c1ccc(C(F)(F)F)cc1)CC2 (single isomer, unassigned; diastereomer 3) | 
17 | 0.091 |  | O=C1NCC(c2ccc(F)cc2)C12CCN(C1CCCCC1c1ccc(C(F)(F)F)cc1)CC2 (stereo in doubt) | 

Row | Compound | EC50 [1] [µM] | EC50 [2] [µM] | IC50 (Nociceptin receptor) [µM]
18 | O=C1NCC(c2ccccc2)C12CCN(C1CCCCC1c1ccccc1)CC2 (stereo unspecified) | 0.232 | 25 | > 10
19 | O=C1NC[C@@H](c2ccccc2)C12CCN([C@H]1CCCC[C@H]1c1ccccc1)CC2 | 0.246 | 39.6 | > 10
20 | O=C1NC[C@H](c2ccccc2)C12CCN([C@H]1CCCC[C@H]1c1ccccc1)CC2 | 0.061 |  | > 10

— ChEMBL document CHEMBL1138975, “Design and synthesis of 4-substituted-8-(2-phenyl-cyclohexyl)-2,8-diaza-spiro[4.5]decan-1-one as a novel class of GlyT1 inhibitors: achieving selectivity against the mu opioid and nociceptin/orphanin FQ peptide (NOP) receptors” (Bioorg Med Chem Lett, 2006)
